Assay outcomes: PubChem, several laboratories
Shown are actives, neighbours in structure and some others; about 1.9% of the full set was active somewhere.
NSD2 HMT inh = blocks human histone methyltransferase NSD2 | O96028 | NSD2 peptide methylation, AlphaScreen, 120 min | inhibition, % at 12.5 µM | hit rate 0.54% among 310,000 | AID 743445; in the data active = inhibition above about 50%
MBD2 inh = blocks human MBD2 binding to methylated DNA; TR-FRET, MBD2 binding to methylated oligonucleotide; inhibition, % at 4.4 µM; Q9UBB5; hit rate 0.31% among 370,000; in the data active = inhibition above about 13%
UHRF1 binding = blocks human UHRF1 binding to methylated DNA. UHRF1 binding to methylated oligo, TR-FRET. Q96T88. inhibition, % at 4.4 µM. hit rate 0.75% among 370,000. AID 687016; in the data active = inhibition above about 21%;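 also: UHRF1 SRA domain binding a hemimethylated CpG hairpin DNA probe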
Casp6 inh = blocks human caspase-6 cleavage activity. purified caspase-6, Z-VEID-R110 cleavage fluorescence. inhibition, % at 12.5 µM. hit rate 0.53% among 350,000. AID 686996;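 active = mean inhibition across replicates at least about 35%, with every replicate also reaching that limit, limit read from the data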
Target sequence (P55212 24-179 limits assumed): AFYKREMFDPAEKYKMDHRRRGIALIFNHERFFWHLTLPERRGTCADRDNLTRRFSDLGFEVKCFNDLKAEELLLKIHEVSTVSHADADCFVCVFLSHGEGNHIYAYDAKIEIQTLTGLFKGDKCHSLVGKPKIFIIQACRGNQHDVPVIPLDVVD
Target sequence (P55212 194-293 limits assumed): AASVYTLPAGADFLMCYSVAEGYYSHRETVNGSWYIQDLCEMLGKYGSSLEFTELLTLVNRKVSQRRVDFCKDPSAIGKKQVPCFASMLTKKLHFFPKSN
LEDGF integ inh = blocks HIV-1 LEDGF/p75-dependent DNA integration. hit rate 0.64% among 370,000. inhibition, % at 3.7 µM. AID 743269. TR-FRET IN-LEDGF/p75 DNA integration, Eu/Cy5;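 active = inhibition above the screen-wide mean plus 3 SD, cut at about 13% in these data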;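 also: signal is the Cy5 over europium emission ratio at 671 and 618 nm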
TDP2 inh = blocks human TDP2 phosphodiesterase activity; inhibition, % at 12.8 µM; recombinant TDP2, T5PNP hydrolysis, p-nitrophenol absorbance 415 nm; hit rate 0.34% among 370,000; AID 720702; O95551;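 active = inhibition above the mean of all tested compounds plus 3 SD, set per campaign, cut at about 25% in these data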
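System – recombinant human TDP2 · Quantity – TDP2 enzyme at 120 nM final · Doses – single concentration, 12.8 µM nominal, with 1% DMSO · Incubation – 2 h at 37 °C · Measured by – epi absorbance of p-nitrophenol freed from T5PNP by hydrolysis · Read-out – % inhibition relative to enzyme-containing and enzyme-free wells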
CASP1 counter = blocks human caspase-1 in a selectivity counter-screen | shares compounds with Casp6 inh | purified caspase-1, Z-YVAD-R110 cleavage fluorescence | activity change, negative = inhibition, % at 35 µM | 100 tested, under 10 active | AID 743289;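 active = compounds lowering fluorescence whose fitted half-maximal concentration is no more than twice their top tested dose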
TDP2 inh conf = human TDP2 inhibition, confirmation. shares compounds with TDP2 inh. recombinant human TDP2, absorbance read-out. inhibition, % at 12.8 µM. hit rate 22% among 1,100. AID 743263; in the data active = inhibition above about 25%
IN multimer act = activates HIV-1 integrase multimerization in LEDGF counter-screen; hit rate 17% among 2,000; shares compounds with LEDGF integ inh; activation, % at 7.7 µM; TR-FRET HIV-1 integrase multimerization, biochemical; in the data active = activation above about 8.9%
TRFRET interf = counter-screen for LEDGF/p75 integration inhibitors: TR-FRET optical interference | inhibition, % at 7.7 µM | shares compounds with LEDGF integ inh | TR-FRET optical interference counterscreen, HIV-1 IN multimerization | 2,000 tested, under 10 active | AID 1053135;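 active = inhibition above the mean over all tested compounds plus 3 SD, which no compound reached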
IN-LEDGF confirm = confirmation of HIV-1 LEDGF/p75-dependent integration inhibitors; AID 1053136; shares compounds with LEDGF integ inh; TR-FRET LEDGF/p75-dependent HIV-1 integration, biochemical; hit rate 36% among 2,000; inhibition, % at 3.7 µM; in the data active = inhibition above about 14%
Alpha artifact = AlphaScreen assay artifact in NSD2 counter-screen; shares compounds with NSD2 HMT inh; AC35, µM (titrated, usually from 10 µM); AlphaScreen artifact counterscreen, preloaded methylated H4 peptide; hit rate 9.4% among 1,500; AID 1053174; call rule not given here
Numbers stand for hits; 0 = inactive; - = no result given.

SMILES	NSD2 HMT inh	MBD2 inh	UHRF1 binding	Casp6 inh	LEDGF integ inh	TDP2 inh	CASP1 counter	TDP2 inh conf	others
COc1ccc(CN(C)C[C@H]2Oc3c(NS(C)(=O)=O)cccc3C(=O)N([C@H](C)CO)C[C@H]2C)cc1	-	-	-	0	-	-	-	-
CN1CCN(C(=O)c2cc3c(c(-c4cccc(C#CCC5CCCC5)c4)n2)[C@@H](CCO)N(S(=O)C(C)(C)C)C3)CC1 (some centres not stated)	-	-	-	0	-	-	-	-
COc1nc(C)ccc1-c1noc(-c2cccnc2)n1	0	0	0	0	0	0	-	-
O=C(COC(=O)c1ccc([N+](=O)[O-])s1)Nc1ccc(F)cc1	-	0	0	98	0	47	0	31
Cn1cnnc1SCC(=O)Nc1ncc([N+](=O)[O-])s1	0	0	0	39	0	0	0	-
C/C(CC(=O)N1CCCC1)=N\NC(=O)c1cc2ccccc2cc1O	69.6	0	0	39.0	0	0	0	-
Cc1csc(NC(=O)CSc2nncn2C)n1	0	0	0	-	0	0	-	-
CO[C@H]1CN(C)C(=O)c2cc(NC(C)=O)ccc2OC[C@@H](C)N(C(=O)CC2CC2)C[C@H]1C	-	-	-	56.3	-	-	0	-
O=C(Nc1ccc2nc3n(c(=O)c2c1)CCCCC3)c1c(F)ccc([N+](=O)[O-])c1F	0	0	0	60	17	25	0	38
COC(=O)c1ccc(CSc2ncnc3c2sc2nc(N4CCOCC4)c4c(c23)CCCC4)o1	0	0	0	-	0	0	-	-
COc1cccc2sc3ccc(NCCC4CCCN4C)cc3c(=O)c12 (configuration not stated)	-	0	0	0	0	0	-	-
O=C(OCc1nnc(-c2ccccc2)o1)c1ccc([N+](=O)[O-])s1	0	0	0	99	0	32	0	37
CCOc1ccc(NC(=S)NN2C(C)CCCC2C)cc1 (configuration not stated)	0	0	0	-	0	0	-	-
COc1cc(NC(C)CCCN)c2ncccc2c1 (configuration not stated)	-	0	0	91	35	64	0	0	IN multimer act=0;TRFRET interf=0;IN-LEDGF confirm=31
CC(C)(C)c1ccc(NC(=O)COC(=O)c2ccc([N+](=O)[O-])s2)cc1	0	0	0	-	0	0	0	-
O=C(Nc1ccc(S(=O)(=O)Nc2cnc3ccccc3n2)cc1)c1ccc(Cl)c([N+](=O)[O-])c1	0	0	0	61.7	0	0	0	-
C[C@@H]1CN([C@H](C)CO)C(=O)c2cc(NC(=O)Nc3ccc(C(F)(F)F)cc3)ccc2O[C@@H](C)CCCCO[C@H]1CN(C)Cc1ccc(C(=O)O)cc1	-	-	-	0	-	-	-	-
COc1ccc(C)cc1NC(=O)c1cc(S(=O)(=O)N2CCC3(CC2)OCCO3)ccc1F	0	0	0	0	0	0	-	-
O=C1NC(=O)C(=Cc2ccccc2[N+](=O)[O-])S1	0	0	0	67	0	25	0	44
O=C(COC(=O)c1ccc([N+](=O)[O-])s1)Nc1ccccc1	69	0	0	-	0	50	0	0	Alpha artifact=0
CN(C)CCCNc1cc(O)c2ncccc2c1	-	0	0	87	30	0	0	-	IN multimer act=0;TRFRET interf=0;IN-LEDGF confirm=40
C[C@H]1CN([C@@H](C)CO)C(=O)c2cccc(NS(=O)(=O)c3cccs3)c2O[C@H]1CN(C)S(=O)(=O)c1cn(C)cn1	-	-	-	0	-	-	-	-
